From PMC2940062 (Cancer, 2010)
Like-named read-outs stand apart in the source and are kept apart here.

What was measured:
[1] = Docetaxel pharmacokinetics in plasma, day 1 of cycle 1; type: in vivo; conditions: human, intravenous
Method in brief: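 Patients with advanced NSCLC got a 60-min i.v. docetaxel infusion on day 1, alongside oral everolimus (5 or 7.5 mg daily) and dexamethasone premedication (8 mg twice daily for 3 days, starting the day before). Peripheral venous blood was drawn into sodium heparin on cycle 1 day 1, centrifuged (4 °C, 3000 × g, 10 min), and plasma stored at −80 °C. Validated LC-MS/MS quantitation was used, with noncompartmental t1/2.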

[2] = single-agent docetaxel, second line NSCLC; cited from earlier work
[3] = Everolimus pharmacokinetics in blood, cycle 1; type: in vivo, human; conditions: for AUC(0-t) / Cmax: human, whole blood, oral
Method in brief: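 NSCLC patients; oral mTOR inhibitor daily on days 1–19 of 3-week cycles, with a 60-min i.v. co-drug infusion on day 1 and dexamethasone premedication. Cycle 1, days 1, 8 and 15: 2 mL venous blood into K-EDTA at 30 min pre-dose and 1, 2, 5, 8 and 24 h post-dose, frozen at −20 °C within 60 min.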

[4] = system: recurrent or refractory NSCLC; conditions: everolimus monotherapy; cited from earlier work
[5] = single agent; cited from earlier work

Q: What does the source list for `CC(=O)O[C@@]12CO[C@@H]1C[C@H](O)[C@@]1(C)C(=O)[C@H](O)C3=C(C)[C@@H](OC(=O)[C@H](O)[C@@H](NC(=O)OC(C)(C)C)c4ccccc4)C[C@@](O)([C@@H](OC(=O)c4ccccc4)[C@H]21)C3(C)C` [Docetaxel, docetaxel]?
A: half-life [1]: 9.4 ± 3.4 h; half-life ([1]; 60 mg/m2): 16.8 h; AUC(0-inf) ([1]; 60 mg/m2, AUC0-∞, Day 1, everolimus 5 mg/day, docetaxel 60 mg/m^2, n=1): 2.08 µM·h; Cmax ([1]; 60 mg/m2, Cmax, Day 1, everolimus 5 mg/day, docetaxel 60 mg/m^2, n=1): 1010 nM; half-life ([1]; 75 mg/m2): 8.74 h; AUC(0-inf) ([1]; 75 mg/m2, AUC0-∞, Day 1, everolimus 5 mg/day, docetaxel 75 mg/m^2, n=3, mean (SD)): 6.95 µM·h; AUC(0-inf) ([1]; 75 mg/m2, AUC0-∞, Day 1, everolimus 7.5 mg/day, docetaxel 75 mg/m^2, n=1): 7.3 µM·h; Cmax ([1]; 75 mg/m2, Cmax, Day 1, everolimus 5 mg/day, docetaxel 75 mg/m^2, n=3, mean (SD)): 1610 nM; recommended phase II dose (RP2D) (docetaxel day 1 every 3 weeks, in combination with everolimus): 60 mg/m^2; incidence of fever with neutropenia [2]: 2–12%

Q: For `CO[C@H]1C[C@@H]2CC[C@@H](C)[C@@](O)(O2)C(=O)C(=O)N2CCCC[C@H]2C(=O)O[C@H]([C@H](C)C[C@@H]2CC[C@@H](OCCO)[C@H](OC)C2)CC(=O)[C@H](C)/C=C(\C)[C@@H](O)[C@@H](OC)C(=O)[C@H](C)C[C@H](C)/C=C/C=C/C=C/1C` [Everolimus, everolimus], which “recommended phase II dose (RP2D)” value (everolimus days 1-19 every 3 weeks, in combination with docetaxel) is on record?
A: 5 mg PO daily

Q: And the “Everolimus exposure (mean AUC and Cmax) versus dose” value ([3]; 5 and 7.5 mg/day)?
A: increased proportionally with dose

Q: And the AUC(0-t) ([3]; 60 mg/m2, AUC0-24, Day 1, everolimus 5 mg/day, docetaxel 60 mg/m^2, n=3, mean (SD))?
A: 244 ng·h/mL

Q: And the AUC(0-t) ([3]; 60 mg/m2, AUC0-24, Day 8, everolimus 5 mg/day, docetaxel 60 mg/m^2, n=3, mean (SD))?
A: 329 ng·h/mL

Q: What about the AUC(0-t) ([3]; 60 mg/m2, AUC0-24, Day 15, everolimus 5 mg/day, docetaxel 60 mg/m^2, n=3, mean (SD)) of the same compound?
A: 350 ng·h/mL

Q: And the Cmax ([3]; 60 mg/m2, Cmax, Day 1, everolimus 5 mg/day, docetaxel 60 mg/m^2, n=3, mean (SD))?
A: 37.7 ng/mL

Q: What about the Cmax ([3]; 60 mg/m2, Cmax, Day 15, everolimus 5 mg/day, docetaxel 60 mg/m^2, n=3, mean (SD)) of the same compound?
A: 51 ng/mL

Q: What about the AUC(0-t) ([3]; 75 mg/m2, AUC0-24, Day 1, everolimus 5 mg/day, docetaxel 75 mg/m^2, n=10, mean (SD)) of the same compound?
A: 330 ng·h/mL

Q: And the AUC(0-t) ([3]; 75 mg/m2, AUC0-24, Day 1, everolimus 7.5 mg/day, docetaxel 75 mg/m^2, n=4, mean (SD))?
A: 379 ng·h/mL

Q: What about the AUC(0-t) ([3]; 75 mg/m2, AUC0-24, Day 8, everolimus 5 mg/day, docetaxel 75 mg/m^2, n=6, mean (SD)) of the same compound?
A: 336 ng·h/mL

Q: What about the AUC(0-t) ([3]; 75 mg/m2, AUC0-24, Day 15, everolimus 5 mg/day, docetaxel 75 mg/m^2, n=6, mean (SD)) of the same compound?
A: 369 ng·h/mL

Q: What about the AUC(0-t) ([3]; 75 mg/m2, AUC0-24, Day 15, everolimus 7.5 mg/day, docetaxel 75 mg/m^2, n=1) of the same compound?
A: 772 ng·h/mL

Q: And the Cmax ([3]; 75 mg/m2, Cmax, Day 1, everolimus 5 mg/day, docetaxel 75 mg/m^2, n=10, mean (SD))?
A: 22.4 ng/mL

Q: What about the Cmax ([3]; 75 mg/m2, Cmax, Day 8, everolimus 5 mg/day, docetaxel 75 mg/m^2, n=6, mean (SD)) of the same compound?
A: 35.8 ng/mL

Q: What about the Cmax ([3]; 75 mg/m2, Cmax, Day 15, everolimus 5 mg/day, docetaxel 75 mg/m^2, n=6, mean (SD)) of the same compound?
A: 37.8 ng/mL

Q: What about the Cmax ([3]; 75 mg/m2, Cmax, Day 15, everolimus 7.5 mg/day, docetaxel 75 mg/m^2, n=1) of the same compound?
A: 102 ng/mL

Q: What about the response rate [4] of the same compound?
A: 5%

Q: And the “inter-patient variability in AUC” value [5]?
A: 33%
